Bioassay records as filed in PubChem BioAssay.
Shown are actives, neighbours in structure and some others; about 4% of the full set was active somewhere.
Measles CPE: compounds protecting cells from measles virus cytopathic effect, primary screen, measles RdRp inhibitor project, single point, MLSMR library, absorbance. actives 1.5% (n = 140,000). protection (pct of control), % at 4 µM. Measles virus-infected cells, CPE protection; in the data active = protection mostly above about 24%, no sharp cut-off; inactive = mostly below about 26%
Mdm2 ligase inh: MDM2-luciferase reporter signal enhancers, primary screen, MDM2 E3 ligase inhibitor project, cell-based, luminescence, 1536-well | E3 ubiquitin-protein ligase Mdm2 (Homo sapiens), Q00987 | cell-based MDM2 ubiquitination luciferase reporter, 2 h; 0 = plate control, 100 = twice control, blank-subtracted | signal enhancement, % at 5 µM | actives 0.11% (n = 210,000);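 active = signal enhancement of 30% or more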;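 note: luminescence tracks abundance of the self-degrading MDM2-luciferase fusion protein; higher signal means inhibition of MDM2 E3 ligase activity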
Target sequence (Q00987 whole entry, looked up, the tested form may be a part): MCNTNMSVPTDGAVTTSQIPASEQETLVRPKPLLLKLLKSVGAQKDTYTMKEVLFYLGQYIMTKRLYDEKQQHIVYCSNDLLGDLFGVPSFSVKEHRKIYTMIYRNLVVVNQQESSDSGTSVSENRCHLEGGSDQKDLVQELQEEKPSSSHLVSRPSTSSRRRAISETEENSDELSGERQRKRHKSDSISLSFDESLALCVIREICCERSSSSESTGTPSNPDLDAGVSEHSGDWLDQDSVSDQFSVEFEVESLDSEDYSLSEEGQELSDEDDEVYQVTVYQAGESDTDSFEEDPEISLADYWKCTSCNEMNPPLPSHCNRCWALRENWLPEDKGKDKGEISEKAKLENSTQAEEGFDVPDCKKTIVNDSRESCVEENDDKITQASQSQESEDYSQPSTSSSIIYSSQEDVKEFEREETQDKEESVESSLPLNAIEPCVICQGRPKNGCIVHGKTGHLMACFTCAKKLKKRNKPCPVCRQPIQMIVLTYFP
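Buffer or medium: Cells held in DMEM | Assay system: Stable mammalian line carrying autodegrading MDM2–luciferase fusion reporter | Quantity: 2000 cells/well | Times: 4 h settle plus 2 h compound, 37 °C | Doses: One concentration, 5 µM, with 0.2% DMSO | Technique: Luminescence with SteadyLite reagent, 15 min at room temperature | Benchmarks: Plate controls and plate blanks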
Yeast lifespan up: compounds extending yeast replicative lifespan, primary screen, S. cerevisiae, OD615; S. cerevisiae growth with nicotinamide; deaD strain in restrictive glucose medium; inhibition of the nicotinamide effect, % at 10 µM; actives 0.68% (n = 130,000); AID 775, 2007;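 active = inhibition above a set limit, placed 3 SD over the median of all compounds, cut at about 26% in these data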;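 note: 0% = nicotinamide-treated wells and 100% = cells grown without nicotinamide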
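Material: Modified budding yeast, DeaD strain | Medium: Restrictive glucose medium | Probe or stimulus: 1.5 mM nicotinamide | Dosing: Single dose 10 µM compound, 0.25% DMSO | Times: 48 h at 30 °C | Technique: OD615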
RAM inhibit: inhibitors of the yeast RAM network, primary screen, dse1pr::URA3 reporter, 5-FOA selection. inhibition, % at 50 µM. AID 868, 2007. S. cerevisiae dse1pr::URA3 reporter, 5-FOA growth OD615, 2 d; analog-sensitive cbk1-as2 kinase mutant strain. actives 1.8% (n = 190,000);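 active = inhibition above a set limit, 3 SD over mean compound inhibition, cut at about 8.4% in these data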;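 note: 0% = DMSO-only wells with no growth and 100% = 10 µM 1-NA-PP1 full growth; inhibition rescues growth on 5-FOA so higher OD means more RAM inhibition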
BB579 growth dn: growth inhibitors of yeast BB579 in restrictive medium, primary screen, yeast lifespan-shortening project, S. cerevisiae. actives 0.51% (n = 140,000). inhibition, % at 10 µM. AID 804, 2007. OD615, 48 h;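 active = inhibition above a set limit, 3 SD over the mean compound inhibition, cut at about 44% in these data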
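System: Saccharomyces cerevisiae DeaD strain BB579, replicative lifespan model yeast. Buffer or medium: restrictive glucose-based CSMM-D medium. Doses: one dose, 10 µM compound with 0.25% DMSO. Timing: 4 h preincubation and 48 h exposure at 30 °C. Detection: turbidity as optical density at 615 nm. Benchmarks: amphotericin B 10 µg/mL, positive.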
INS promoter inh: inhibitors of insulin promoter-driven GFP, primary screen, imaging, TRM-6 cells (human fetal islet line), eGFP reporter, cell count; reporter expression induced with tamoxifen; inhibition, % at 2 µM; actives 0.9% (n = 130,000);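 active = inhibition above the mean plus 3 SD, with well images judged a real hit on visual review, cut at about 60% in these data, passing the limit was not always enough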
Numbers without * were called inactive; ? = inconclusive; . = no result given.

SMILES | Measles CPE | Mdm2 ligase inh | Yeast lifespan up | RAM inhibit | BB579 growth dn | INS promoter inh
CC1=C(C(=O)Nc2ccccc2)C(c2ccncc2)C(C#N)=C(SCC(=O)NC(C)C)N1 (stereo not given) | 5.7 | -3.8 | -15.0 | 0.1 | -1.8 | ?
CCn1c(=O)c2cc(C(=O)N3CCN(C(=O)c4ccco4)CC3)sc2c2ccccc21 | . | 2.2 | . | 4.6 | . | .
CS(=O)(=O)N1CCN(C(=O)c2csc3ccccc23)CC1 | 61.3* | -9.0 | -13.8 | 0.1 | -28.0 | 29.6
Cc1ccc2c(c1C)NC(C)CC2C (stereo not given) | 7.1 | -14.7 | -3.9 | 1.4 | 17.3 | 0.0
O=C(CSc1nc2ccccc2c(=O)n1CCCN1CCOCC1)NC12CC3CC(CC(C3)C1)C2 | . | -2.5 | . | 0.9 | . | .
COc1ccc2c(c1)CCc1c(C(=O)NC3CCCCC3)noc1-2 | 3.4 | -25.1 | -12.6 | 2.7 | -16.3 | -84.6
COc1ccccc1OCCn1cc(C(=O)c2ccco2)c2ccccc21 | 11.7 | -1.6 | -22.6 | 8.8* | -9.4 | -75.0
O=C(Nc1cccc(N=Cc2cc(Br)cc(Br)c2O)c1)c1ccco1 | 10.5 | -16.3 | -10.1 | -1.2 | 99.9* | .
O=C(/C=C/N1CCOCC1)c1ccc(-c2ccccc2)cc1 | 1.8 | -8.8 | -31.6 | 1.8 | 98.6* | 60.0
Cc1ccc(CNC(=O)C(C)OC(=O)c2ccco2)cc1 (stereo not given) | 0.2 | -10.4 | 39.5* | 0.3 | -10.4 | 14.3
CC(C)C(c1nnnn1C(C)(C)C)N1CCN(c2cccc(Cl)c2)CC1 (stereo not given) | 16.6 | -31.3 | -1.8 | 0.1 | -29.7 | .
Cc1ccc(OCCNC(=O)C(=O)NCc2ccco2)cc1 | . | -8.1 | . | 3.5 | . | .
CC(C)On1c(SCC(=O)N(C)C)nc2ccccc2c1=O | . | -0.7 | . | . | . | .
N#Cc1ccccc1S(=O)(=O)c1ccccc1C(=O)Nc1ccccc1 | . | -1.7 | . | 1.2 | . | -54.5
O=C(Nc1ncccn1)C1CCCN1S(=O)(=O)c1ccc(Cl)c(Cl)c1 (stereo not given) | 44.9* | -2.8 | -7.2 | -0.1 | -12.5 | -20.1
CC(/C=N/Nc1ncc(C)c(=O)[nH]1)=C\c1ccccc1 | . | -2.2 | . | 5.5 | . | .
O=C(OC(C(=O)NCc1ccc2c(c1)OCO2)c1ccccc1F)c1ccco1 (stereo not given) | 3.3 | -22.9 | -4.7 | -0.6 | -23.5 | .
CSC1=NCCN1S(=O)(=O)c1ccc(C)cc1 | . | -10.8 | . | 0.7 | . | 78.6*
CC(NC(=O)c1ccc2c(c1)OCO2)C(c1cccs1)N1CCN(c2ccccc2)CC1 (stereo not given) | . | -6.2 | . | . | . | .
O=C(CCl)N1c2ccccc2OCC1c1ccccc1 (stereo not given) | 0.3 | -9.1 | 47.2* | 0.5 | -48.6 | .
CS(=O)(=O)N(Cc1ccc(Cl)cc1)c1ccc(C(=O)NCCC2=CCCCC2)cc1 | 8.3 | 17.9 | -10.9 | 9.8* | -28.1 | -64.5
CC(=O)c1ccc(NC(=O)CN2CCN(c3ncccn3)CC2)cc1 | 77.6* | -17.7 | -6.4 | 0.3 | -51.9 | -16.2
COC(=O)CNC(=O)c1c(-c2ccccc2Cl)noc1C | 4.8 | -3.1 | 6.0 | 1.0 | -90.0 | .
C=CCn1c(SCC(N)=O)nnc1-c1cccc(Br)c1 | 34.7* | -3.4 | -7.8 | 0.3 | -36.4 | .
O=S(=O)(NCCSCc1c(Cl)cccc1Cl)c1ccc2c(c1)OCCO2 | 6.5 | -4.6 | 4.1 | 8.8* | -56.0 | -34.5
SMILES | Measles CPE | Mdm2 ligase inh | Yeast lifespan up | RAM inhibit | BB579 growth dn | INS promoter inh
CNC(=S)NNC(=O)c1sc2cc(C(F)(F)F)cnc2c1-c1ccccn1 | . | -10.7 | . | 8.6* | . | -9.1
Cc1nc(-c2ccc(Br)cc2)ccc1C(=O)O | 4.3 | 7.3 | -3.8 | -0.7 | 15.5 | 16.7
O=C(CCN1C(=O)S/C(=C/c2ccc(Cl)cc2)C1=O)N1CCOCC1 | 42.4* | 0.0 | -3.5 | 0.5 | -48.5 | -68.8
CN(C[C@H](CC1CCCCC1)N(C[C@H](Cc1ccccc1)N(CCc1ccccc1)N=O)N=O)N=O | . | . | . | 11.2* | . | .
C=CCSc1nnc(NC(=O)c2cccc(S(=O)(=O)N3CCOCC3)c2)s1 | 21.9 | -14.9 | -6.4 | 5.6 | 13.6 | 66.7
O=C(NC(c1ccccc1)c1ccccc1)c1cccc(S(=O)(=O)NCc2ccccc2)c1 | 1.3 | 4.2 | 8.1 | 8.6* | -17.0 | .
Cc1ccc2nc(NC(=O)CN(C)S(=O)(=O)c3ccc(Br)s3)sc2c1 | 3.1 | -12.9 | -1.6 | 2.8 | -34.9 | 65.5*
CCOc1cc(C2NC(=O)NC(C)=C2C(=O)OCc2ccccc2)ccc1O (stereo not given) | 46.6* | 9.9 | -14.0 | 0.6 | -23.3 | .
CCOC(=O)C1CCCN(C(=O)COc2ccc(S(=O)(=O)N(CC)c3ccccc3)cc2)C1 (stereo not given) | . | -15.7 | . | 0.3 | . | -50.0
O=C(NCc1ccccc1)c1ccc2c(c1)OCCO2 | 1.8 | -13.2 | -8.9 | 0.8 | 20.9 | -70.4
CCCNC(=O)NC(=O)CSc1ccc2c(c1)OCCO2 | 4.4 | -20.6 | 2.9 | 2.6 | -14.1 | 3.1
S=c1[nH]nc(-c2cccnc2)n1Cc1ccccc1 | 49.7* | -0.4 | -16.0 | 1.6 | -25.9 | 0.0
Clc1ccc(CO/N=C/c2c(-c3ccccc3)nc3n2CCS3)c(Cl)c1 | 7.4 | -8.2 | 2.4 | 11.2* | -53.2 | -67.9
CCCCCc1cc(=O)oc2c(C(CCN(CC)CC)c3ccc(N(C)C)cc3)c(OC)cc(OC)c12 (stereo not given) | . | -19.6 | . | . | . | .
CC(C)NC(=S)NC(=O)/C=C/c1ccc(F)cc1 | 35.5* | -0.8 | 1.4 | 4.8 | -7.9 | 30.0
Cc1onc(-c2ccccc2)c1CNS(=O)(=O)c1ccccc1[N+](=O)[O-] | . | -12.7 | . | . | . | .
CNCc1ccccc1OCc1ccc(F)cc1 | . | -5.9 | . | 1.0 | . | .
O=C(CCc1nnc(Cc2ccc3c(c2)OCO3)o1)NCc1nc2ccccc2s1 | . | -7.7 | . | 2.4 | . | 78.3*
Clc1cncc(Cl)c1N/N=C/c1ccncc1 | 21.4 | -36.5 | -4.7 | 0.3 | -56.9 | 62.5*
CC(C)Oc1ccccc1/C=N/Nc1ccccc1[N+](=O)[O-] | -0.3 | -5.2 | -2.5 | 8.5* | -39.5 | 54.5
CCOc1cccc(C2C(C#N)=C(N)Oc3cc(C)oc(=O)c32)c1OCC (stereo not given) | 6.7 | -16.4 | -7.1 | 0.5 | -56.5 | 81.8*
OCc1ccnc(Cl)c1 | 4.9 | -3.8 | 1.3 | 1.1 | -24.5 | -35.3
